Results: ChEMBL document CHEMBL1127791, “Design, synthesis, and biological evaluation of cosalane, a novel anti-HIV agent which inhibits multiple features of virus reproduction” (J Med Chem, 1994)

What was measured:
B(EBV+) = assay: Effective concentration required for antiviral activity against B(EBV+) cell line of AA5 cells of Human by XTT assay; type: functional, cell-based
Summary of the method: (§1)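 Human T, B or macrophage-type cell lines were infected with HIV-1 RF in complete RPMI medium with serially diluted drug and cultured 6 days at 37 °C. Inhibition was read by XTT in cytopathically infected cells, or by supernatant RT activity or p24 ELISA in noncytopathically infected cells. EC₅₀ was calculated.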

CEM-SS [1] = assay: Effective concentration required for antiviral activity against HIV strain IIIB in CEM-SS cells by XTT assay; type: functional, cell-based; conditions: Homo sapiens
Summary of the method: (§2)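 CEM-SS cells, 5000/well in RPMI 1640 with 5% FBS, 2 mM L-glutamine and gentamycin, were infected with each HIV strain at MOI 0.01 with serially diluted drug. They were incubated 6 days at 37 °C in 5% CO₂. Viability was read by XTT, and EC₅₀ for protection from virus-induced killing was calculated.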

CEM-SS [2] = assay: Effective concentration required for antiviral activity against T cell line of CEM-SS cells of Human by XTT assay; type: functional, cell-based; summary of the method: as §1
BxT = assay: Effective concentration required for antiviral activity against BxT cell line of 174xCEM cells of Human by XTT assay; type: functional, cell-based; summary of the method: as §1
[3] = tested on: Human immunodeficiency virus; assay: Effective concentration required for antiviral activity against HIV strain G by XTT assay; type: functional, organism-based; conditions: Human immunodeficiency virus 1; summary of the method: as §2
[4] = tested on: Human immunodeficiency virus; assay: Effective concentration required for antiviral activity against HIV strain LAV by XTT assay; type: functional, organism-based; conditions: Human immunodeficiency virus 1; summary of the method: as §2
[5] = tested on: Human immunodeficiency virus; assay: Effective concentration required for antiviral activity against HIV strain MCK by XTT assay; type: functional, organism-based; conditions: Human immunodeficiency virus 1; summary of the method: as §2
[6] = tested on: Human immunodeficiency virus; assay: Effective concentration required for antiviral activity against HIV strain MN by XTT assay; type: functional, organism-based; conditions: Human immunodeficiency virus 1; summary of the method: as §2
[7] = tested on: Human immunodeficiency virus; assay: Effective concentration required for antiviral activity against HIV strain PM16 by XTT assay; type: functional, organism-based; conditions: Human immunodeficiency virus 1; summary of the method: as §2
[8] = tested on: Human immunodeficiency virus; assay: Effective concentration required for antiviral activity against HIV strain SKI by XTT assay; type: functional, organism-based; conditions: Human immunodeficiency virus 1; summary of the method: as §2
[9] = tested on: Human immunodeficiency virus; assay: Effective concentration required for antiviral activity against HIV strain VIHU (nonsyncytia inducing) by XTT assay; type: functional, organism-based; conditions: Human immunodeficiency virus 1
[10] = tested on: Human immunodeficiency virus; assay: Effective concentration required for antiviral activity against HIV strain WEJO (syncytia inducing) by XTT assay; type: functional, organism-based; conditions: Human immunodeficiency virus 1
[11] = tested on: Human immunodeficiency virus; assay: Effective concentration required for antiviral activity against HIV strain WOME (syncytia inducing) by XTT assay; type: functional, organism-based; conditions: Human immunodeficiency virus 1
[12] = tested on: Human immunodeficiency virus 2; assay: Effective concentration required for antiviral activity against HIV strain MS (HIV-2) by XTT assay; type: functional, organism-based; summary of the method: as §2
[13] = tested on: Human immunodeficiency virus; assay: Effective concentration required for antiviral activity against HIV strain 205 by XTT assay; type: functional, organism-based; conditions: Human immunodeficiency virus 1; summary of the method: as §2
[14] = tested on: Human immunodeficiency virus; assay: Effective concentration required for antiviral activity against HIV strain 214 by XTT assay; type: functional, organism-based; conditions: Human immunodeficiency virus 1; summary of the method: as §2
[15] = tested on: Human immunodeficiency virus; assay: Effective concentration required for antiviral activity against HIV strain A17 (pyridinone-resistant strain) by XTT assay; type: functional, organism-based; conditions: Human immunodeficiency virus 1; summary of the method: as §2
[16] = tested on: Human immunodeficiency virus; assay: Effective concentration required for antiviral activity against HIV strain BAKI (syncytia inducing) by XTT assay; type: functional, organism-based; conditions: Human immunodeficiency virus 1
[17] = tested on: Human immunodeficiency virus; assay: Effective concentration required for antiviral activity against HIV strain G9106 (AZT-resistant strain) by XTT assay; type: functional, organism-based; conditions: Human immunodeficiency virus 1; summary of the method: as §2
MT4 = assay: Effective concentration required for antiviral activity against T (HTLV-1+)cell line of MT-4 cells of Human by XTT assay; type: functional, cell-based; summary of the method: as §1
MT2 = assay: Effective concentration required for antiviral activity against HIV strain IIIB in MT-2 cells by XTT assay; type: functional, cell-based; conditions: Homo sapiens
Summary of the method: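 HIV-1 IIIB was tested in MT-2 cells in a microtiter XTT cytopathicity assay. Serially diluted drug was added to cells infected at MOI 0.01 and incubated 6 days at 37 °C in 5% CO₂. EC₅₀ for cellular protection was calculated from XTT viability.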

PBL = assay: Effective concentration required for antiviral activity against lymphocyte cell line of PBL cells of Human by […]; type: functional, cell-based
Summary of the method: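 PHA-stimulated fresh human PBLs were infected with clinical HIV-1 isolate WEJO in the presence of drug. Culture supernatants were assayed for RT and/or p24 by antigen-capture ELISA to give EC₅₀.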

U-937 = assay: Effective concentration required for antiviral activity against Macrophage cell line of U937 cells of Human by XTT assay; type: functional, cell-based; summary of the method: as §1
[18] = tested on: Human immunodeficiency virus; assay: Effective concentration required for antiviral activity against HIV strain TP1 by XTT assay; type: functional, organism-based; conditions: Human immunodeficiency virus 1; summary of the method: as §2
M = assay: Effective concentration required for antiviral activity against M cell line of macrophage cells of Human by p24 ELISA
[19] = tested on: Human immunodeficiency virus; assay: Effective concentration required for antiviral activity against HIV strain RF by XTT assay; type: functional, organism-based; conditions: Human immunodeficiency virus 1; summary of the method: as §2

SMILES | EC50 (B(EBV+)) | EC50 (CEM-SS [1]) | EC50 (CEM-SS [2]) | EC50 (BxT) | EC50 [3] | EC50 [4] | EC50 [5] | EC50 [6] | EC50 [7] | EC50 [8] | EC50 [9] | EC50 [10] | EC50 [11] | EC50 [12] | EC50 [13] | EC50 [14] | EC50 [15] | EC50 [16] | EC50 [17] | EC50 (MT4) | further results
Cc1cn([C@H]2C[C@H](N=[N+]=[N-])[C@@H](CO)O2)c(=O)[nH]c1=O [ZIDOVUDINE] | 1 nM | 4 nM | 95 nM | 55 nM | 2 nM | 8 nM | 2 nM | 4 nM | 11 nM | 13 nM | 20 nM | 18 nM | 6 nM | 2 nM | 9 nM | 9 nM | 2 nM | 10 nM | > 100 nM | 85 nM | EC50 (MT2): 3 nM; EC50 (PBL): 29 nM; EC50 (U-937): 30 nM; EC50 [18]: 6 nM; EC50 (M): 15 nM
CC(C)CCCC(C)[C@H]1CC[C@H]2[C@@H]3CCC4C[C@@H](CCC=C(c5cc(Cl)c(O)c(C(=O)O)c5)c5cc(Cl)c(O)c(C(=O)O)c5)CC[C@]4(C)[C@H]3CC[C@]12C (stereo partly specified) | 6600 nM | 6800 nM | 5100 nM | 6100 nM | 2200 nM | 14400 nM | 2100 nM | 8800 nM | 6600 nM | 20600 nM | 80200 nM | 44800 nM | 69900 nM | 22500 nM | 6700 nM | 7100 nM | 4300 nM | 48100 nM | 6600 nM | 20000 nM | EC50 [19]: 1700 nM; EC50 (MT2): 3400 nM; EC50 (PBL): 44800 nM; EC50 (U-937): 7400 nM; EC50 [18]: 6500 nM; EC50 (M): 19700 nM
